Data published in ChEMBL document CHEMBL3351814, “Discovery of selective hexapeptide agonists to human neuromedin U receptors types 1 and 2” (J Med Chem, 2014).
One block for each molecule: values may come before it. Calls of active or inactive are those of the source. The calls are words filed in the database; no cut-off is given here. Where a SMILES comes first, the peptide text is derived from it. [ ]: non-standard residue; d: D form. The star is where a group is joined. Propanoyl(3-(3-pyridyl)) = O=C(CCc1cccnc1)*; 2Nal = N[C@@H](Cc1ccc2ccccc2c1)C(=O)O; Propanoyl(3-cHex) = O=C(CCC1CCCCC1)*; Hydrocinnamoyl = O=C(CCc1ccccc1)*; hArg = N=C(N)NCCCC[C@H](N)C(=O)O; hPhe = N[C@@H](CCc1ccccc1)C(=O)O; Phg = N[C@H](C(=O)O)c1ccccc1; Pip = O=C(O)[C@@H]1CCCCN1; Dab = NCC[C@H](N)C(=O)O; Dap = NC[C@H](N)C(=O)O

Experiments:
[1] = molecular target: Neuromedin-U receptor 2 (Mus musculus, UniProt Q8BZ39); assay: Agonist activity at mouse NMUR2 expressed in HEK293 cells by calcium mobilization assay; type: functional, cell-based
[2] = molecular target: T1, Neuromedin-U receptor 1 (Mus musculus, UniProt O55040); assay: Agonist activity at mouse NMUR1 expressed in HEK293 cells by calcium mobilization assay; type: functional, cell-based
T1 sequence (O55040 whole entry): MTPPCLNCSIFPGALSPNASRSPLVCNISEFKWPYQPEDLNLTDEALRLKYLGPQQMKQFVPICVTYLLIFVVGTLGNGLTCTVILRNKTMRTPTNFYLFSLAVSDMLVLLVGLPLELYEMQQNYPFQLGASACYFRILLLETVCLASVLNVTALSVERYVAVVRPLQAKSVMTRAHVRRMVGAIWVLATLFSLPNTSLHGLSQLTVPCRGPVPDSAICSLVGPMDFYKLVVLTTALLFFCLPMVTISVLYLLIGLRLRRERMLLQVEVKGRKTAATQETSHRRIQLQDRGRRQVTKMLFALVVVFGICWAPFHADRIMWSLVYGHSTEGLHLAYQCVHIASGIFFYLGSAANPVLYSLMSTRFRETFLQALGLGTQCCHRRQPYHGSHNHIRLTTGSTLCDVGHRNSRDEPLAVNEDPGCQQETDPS

[3] = species: Homo sapiens; assay: Selectivity ratio of PC50 for human NMUR1 to PC50 for human NMUR2
Method in brief: (§1)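 Ratio of PC50 values from the CHO stable-line calcium assays. NMUR1 selectivity is PC50(NMUR2)/PC50(NMUR1); NMUR2 selectivity is PC50(NMUR1)/PC50(NMUR2).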

[4] = molecular target: T2, Neuromedin-U receptor 2 (Homo sapiens, UniProt Q9GZQ4); assay: Agonist activity at human NMUR2 expressed in CHO cells assessed as concentration required to induce 50% response by calcium mobilization assay relative to NMU; type: functional, cell-based
Method in brief: (§2)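 CHO cells stably expressing human NMUR1 (CHO/NMUR1-9) or NMUR2 (CHO/NMUR2-8), selected with G418, seeded 2.0 × 10^4 cells/well. Cells loaded 40 min with 4 μM Fluo-4-AM in HBSS/10 mM HEPES/2.5 mM probenecid pH 7.4. Peptides from 20 mM DMSO stocks applied at 10−12 to 10−6 M final, triplicate, FLIPR read-out. PC50 is the concentration giving 50% of the response to hNMU at 1000 nM.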

[5] = species: Homo sapiens; assay: Selectivity ratio of PC50 for human NMUR2 to PC50 for human NMUR1; method in brief: as §1
[6] = molecular target: T3, Neuromedin-U receptor 1 (Homo sapiens) (UniProt Q9HB89); assay: Agonist activity at human NMUR1 expressed in HEK293 cells at 1 to 100 nM by calcium mobilization assay relative to NMU; type: functional, cell-based
T3 sequence (whole entry): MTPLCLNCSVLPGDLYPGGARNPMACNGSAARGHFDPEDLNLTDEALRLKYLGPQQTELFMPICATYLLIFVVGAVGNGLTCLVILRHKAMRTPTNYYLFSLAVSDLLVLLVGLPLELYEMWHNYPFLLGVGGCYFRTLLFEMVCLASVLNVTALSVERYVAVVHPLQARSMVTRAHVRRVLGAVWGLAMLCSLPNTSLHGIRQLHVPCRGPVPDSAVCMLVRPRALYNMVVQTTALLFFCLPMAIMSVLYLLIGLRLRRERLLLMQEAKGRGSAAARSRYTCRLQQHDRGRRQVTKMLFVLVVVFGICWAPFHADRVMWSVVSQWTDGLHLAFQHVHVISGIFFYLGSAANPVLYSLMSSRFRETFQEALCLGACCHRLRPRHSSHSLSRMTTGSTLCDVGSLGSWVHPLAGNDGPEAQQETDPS
Method in brief: (§3)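 HEK293 cells transiently transfected with human NMUR1 or NMUR2 plasmid (FuGENE6), reseeded 18 h post-transfection at 4.0 × 10^4 cells/well on poly-D-lysine. After 18 h, loaded 40 min with 4 μM Fluo-4-AM in HBSS/HEPES/probenecid buffer pH 7.4 with 1% FCS, then washed. Peptides in buffer with 0.05% BSA and 0.001% Triton X-100. Maximal FLIPR signal expressed as % of hNMU at 1000 nM.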

[7] = molecular target: T2, Neuromedin-U receptor 2; assay: Agonist activity at human NMUR2 expressed in CHO cells at 10^-12 to 10^-6 M by calcium mobilization assay relative to NMU; type: functional, cell-based; method in brief: as §2
[8] = molecular target: T2, Neuromedin-U receptor 2; assay: Agonist activity at human NMUR2 expressed in HEK293 cells at 1 to 100 nM by calcium mobilization assay relative to NMU; type: functional, cell-based; method in brief: as §3
[9] = molecular target: T3, Neuromedin-U receptor 1 (Homo sapiens); assay: Agonist activity at human NMUR1 expressed in CHO cells at 10^-12 to 10^-6 M by calcium mobilization assay relative to NMU; type: functional, cell-based; method in brief: as §2
[10] = molecular target: T3, Neuromedin-U receptor 1 (Homo sapiens); assay: Agonist activity at human NMUR1 expressed in CHO cells assessed as concentration required to induce 50% response by calcium mobilization assay relative to NMU; type: functional, cell-based; method in brief: as §2
[11] = molecular target: T4, Neuromedin-U receptor 1 (Homo sapiens, UniProt Q9HB89); assay: Partial agonist activity at human NMUR1 expressed in CHO cells by calcium mobilization assay; type: functional, cell-based
T4 sequence (Q9HB89 whole entry): T3 sequence (whole entry)
Method in brief: (§4)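 Calcium mobilization in CHO cells stably expressing human NMUR1 or NMUR2, Fluo-4-AM loaded, read on a fluorometric imaging plate reader. Peptides tested at 10−12 to 10−6 M final in triplicate. EC50 derived from the curves. Intrinsic activity is the maximal response as % of the endogenous agonist hNMU.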

[12] = molecular target: T2, Neuromedin-U receptor 2; assay: Partial agonist activity at human NMUR2 expressed in CHO cells by calcium mobilization assay; type: functional, cell-based; method in brief: as §4
[13] = molecular target: T3, Neuromedin-U receptor 1 (Homo sapiens); assay: Agonist activity at human NMUR1 expressed in HEK293 cells at 10 nM by calcium mobilization assay relative to NMU; type: functional, cell-based; method in brief: as §3
[14] = molecular target: T3, Neuromedin-U receptor 1 (Homo sapiens); assay: Agonist activity at human NMUR1 expressed in HEK293 cells at 1 nM by calcium mobilization assay relative to NMU; type: functional, cell-based; method in brief: as §3
[15] = molecular target: T2, Neuromedin-U receptor 2; assay: Agonist activity at human NMUR2 expressed in CHO cells by calcium mobilization assay; type: functional, cell-based; method in brief: as §4
[16] = molecular target: T2, Neuromedin-U receptor 2; assay: Agonist activity at human NMUR2 expressed in HEK293 cells at 10 nM by calcium mobilization assay relative to NMU; type: functional, cell-based; method in brief: as §3
[17] = molecular target: T2, Neuromedin-U receptor 2; assay: Agonist activity at human NMUR2 expressed in HEK293 cells at 1 nM by calcium mobilization assay relative to NMU; type: functional, cell-based; method in brief: as §3
[18] = molecular target: T4, Neuromedin-U receptor 1; assay: Agonist activity at human NMUR1 expressed in CHO cells by calcium mobilization assay; type: functional, cell-based

T2 sequence (Q9GZQ4 whole entry): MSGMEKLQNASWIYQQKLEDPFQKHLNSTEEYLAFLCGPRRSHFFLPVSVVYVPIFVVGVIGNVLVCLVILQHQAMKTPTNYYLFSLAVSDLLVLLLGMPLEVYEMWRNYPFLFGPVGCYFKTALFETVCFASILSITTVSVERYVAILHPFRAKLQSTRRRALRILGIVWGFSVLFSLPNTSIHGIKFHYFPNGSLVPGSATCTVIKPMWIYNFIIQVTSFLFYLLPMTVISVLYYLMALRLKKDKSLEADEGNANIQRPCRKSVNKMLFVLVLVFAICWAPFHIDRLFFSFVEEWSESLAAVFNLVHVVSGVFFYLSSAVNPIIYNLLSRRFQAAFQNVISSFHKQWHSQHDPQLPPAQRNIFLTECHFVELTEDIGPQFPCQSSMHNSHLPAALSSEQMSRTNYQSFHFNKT
Neuromedin-U receptor 2 (Mus musculus, UniProt Q8BZ39), sequence (Q8BZ39 whole entry): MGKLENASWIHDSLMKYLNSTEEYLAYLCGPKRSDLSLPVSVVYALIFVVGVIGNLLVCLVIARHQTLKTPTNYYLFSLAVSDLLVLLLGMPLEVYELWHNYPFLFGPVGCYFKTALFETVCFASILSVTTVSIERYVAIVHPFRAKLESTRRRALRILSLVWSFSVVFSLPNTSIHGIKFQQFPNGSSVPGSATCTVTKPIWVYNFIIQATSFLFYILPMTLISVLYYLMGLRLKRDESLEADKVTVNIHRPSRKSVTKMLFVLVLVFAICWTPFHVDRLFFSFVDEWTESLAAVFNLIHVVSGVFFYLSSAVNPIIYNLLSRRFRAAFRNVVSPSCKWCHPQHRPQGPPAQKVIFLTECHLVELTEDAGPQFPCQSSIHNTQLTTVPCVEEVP

EC50 [1]: 3 nM
EC50 [2]: 9.5 nM
Molecule: CC(C)C[C@H](NC(=O)[C@H](Cc1ccccc1)NC(=O)[C@@H](N)Cc1ccc(O)cc1)C(=O)N[C@@H](Cc1ccccc1)C(=O)N[C@@H](CCCNC(=N)N)C(=O)N1CCC[C@H]1C(=O)N[C@@H](CCCNC(=N)N)C(=O)N[C@@H](CC(N)=O)C(N)=O

Selectivity ratio [3]: 1.1
Activity [4]: 18 nM
Selectivity ratio [5]: 0.9
Activity [6]: Active
Intrinsic activity [7]: 82%
Activity [8]: Active
Intrinsic activity [9]: 71%
Activity [10]: 20 nM
EC50 [11]: 9 nM
EC50 [12]: 8.4 nM
Molecule: CC(C)C[C@H](NC(=O)CCc1ccccc1)C(=O)N[C@@H](Cc1ccccc1)C(=O)N[C@@H](CCCNC(=N)N)C(=O)N1CCC[C@H]1C(=O)N[C@@H](CCCNC(=N)N)C(=O)N[C@@H](CC(N)=O)C(N)=O (Hydrocinnamoyl-LFRPRN-NH2)

Activity [6]: inactive
Activity [8]: inactive
Molecule: CC(C)C[C@H](NC(=O)CCc1ccccc1)C(=O)N[C@@H](Cc1ccccc1)C(=O)N[C@@H](CCCNC(=N)N)C(=O)N1CCC[C@H]1C(=O)N[C@@H](CCCNC(=N)N)C(=O)N[C@@H](CCC(N)=O)C(N)=O (Hydrocinnamoyl-LFRPRQ-NH2)

Activity [6]: inactive
Activity [8]: inactive
Molecule: CC(C)C[C@H](NC(=O)CCc1ccccc1)C(=O)N[C@@H](Cc1ccccc1)C(=O)N[C@@H](CCCNC(=N)N)C(=O)N1CCC[C@H]1C(=O)N[C@@H](CCCNC(=N)N)C(=O)N[C@@H](CCN)C(N)=O (Hydrocinnamoyl-LFRPR[Dab]-NH2)

Activity [6]: Active
Activity [8]: Active
Molecule: CC(C)C[C@H](NC(=O)CCc1ccccc1)C(=O)N[C@@H](Cc1ccccc1)C(=O)N[C@@H](CCCNC(=N)N)C(=O)N1CCCC[C@H]1C(=O)N[C@@H](CCCNC(=N)N)C(=O)N[C@@H](CC(N)=O)C(N)=O (Hydrocinnamoyl-LFR[Pip]RN-NH2)

Activity [6]: Active
Activity [8]: Active
Molecule: CC(C)C[C@H](NC(=O)CCc1ccccc1)C(=O)N[C@@H](Cc1ccccc1)C(=O)N[C@@H](CCCCNC(=N)N)C(=O)N1CCC[C@H]1C(=O)N[C@@H](CCCNC(=N)N)C(=O)N[C@@H](CC(N)=O)C(N)=O (Hydrocinnamoyl-LF[hArg]PRN-NH2)

Activity [6]: inactive
Activity [8]: inactive
Molecule: CC(C)C[C@H](NC(=O)CCc1ccccc1)C(=O)N[C@@H](Cc1ccc(O)cc1)C(=O)N[C@@H](CCCNC(=N)N)C(=O)N1CCC[C@H]1C(=O)N[C@@H](CCCNC(=N)N)C(=O)N[C@@H](CC(N)=O)C(N)=O (Hydrocinnamoyl-LYRPRN-NH2)

Activity [6]: inactive
Activity [8]: inactive
Molecule: CC(C)C[C@H](NC(=O)CCc1ccccc1)C(=O)N[C@H](C(=O)N[C@@H](CCCNC(=N)N)C(=O)N1CCC[C@H]1C(=O)N[C@@H](CCCNC(=N)N)C(=O)N[C@@H](CC(N)=O)C(N)=O)c1ccccc1 (Hydrocinnamoyl-L[Phg]RPRN-NH2)

Activity [6]: inactive
Activity [8]: inactive
Molecule: CC(C)C[C@H](NC(=O)CCc1ccccc1)C(=O)N[C@@H](CCc1ccccc1)C(=O)N[C@@H](CCCNC(=N)N)C(=O)N1CCC[C@H]1C(=O)N[C@@H](CCCNC(=N)N)C(=O)N[C@@H](CC(N)=O)C(N)=O (Hydrocinnamoyl-L[hPhe]RPRN-NH2)

Selectivity ratio [3]: 0.02
Activity [4]: 249 nM
Selectivity ratio [5]: 49
Activity [6]: Active
Activity [13]: 84%
Intrinsic activity [9]: 79%
Activity [14]: 63%
Activity [10]: 5.1 nM
EC50 [11]: 2.2 nM
Molecule: N=C(N)NCCC[C@H](NC(=O)[C@@H]1CCCN1C(=O)[C@H](CCCNC(=N)N)NC(=O)[C@H](Cc1ccccc1)NC(=O)[C@H](Cc1ccc2ccccc2c1)NC(=O)CCc1cccnc1)C(=O)N[C@@H](CC(N)=O)C(N)=O ({Propanoyl(3-(3-pyridyl))}-[2Nal]FRPRN-NH2)

Selectivity ratio [3]: > 152
EC50 [15]: 6.4 nM
Activity [4]: 6.6 nM
Selectivity ratio [5]: < 0.0066
Activity [16]: 88%
Intrinsic activity [7]: 98%
Activity [17]: 70%
Activity [10]: > 1000 nM
Molecule: CC(C)C[C@H](NC(=O)CCC1CCCCC1)C(=O)N[C@@H](CC(C)C)C(=O)N[C@@H](CN)C(=O)N1CCC[C@H]1C(=O)N[C@@H](CCCNC(=N)N)C(=O)N[C@@H](CC(N)=O)C(N)=O ({Propanoyl(3-cHex)}-LL[Dap]PRN-NH2)

Activity [6]: Active
Activity [8]: Active
Molecule: H-FLFRPRN-NH2

Selectivity ratio [3]: 0.17
EC50 [15]: 2.5 nM
Activity [4]: 2.5 nM
Selectivity ratio [5]: 5.8
EC50 [18]: 0.43 nM
Activity [10]: 0.43 nM
Molecule: H-FRVDEEFQSPFASQSRGYFLFRPRN-NH2

Molecule: H-YFLFAPRN-NH2
EC50 [1]: 156 nM
EC50 [2]: 2410 nM
